Only some compounds are listed: those with a hit (about 1.8% of all), similar ones and a draw of the others.
M5 PAM = CHRM5 positive allosteric modulation. AID 624038. P08912. activation, % at 3 µM. 0.3% of 360,000 active. CHO-K1 hM5, Fluo-8 calcium, ACh EC20 PAM; 0% = ACh EC20, 100% = ACh EC100;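 active = activation above the run cutoff, the mean activation of all test compounds plus 3 SD, cut at about 18% in these data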
Target sequence (P08912 whole entry, looked up): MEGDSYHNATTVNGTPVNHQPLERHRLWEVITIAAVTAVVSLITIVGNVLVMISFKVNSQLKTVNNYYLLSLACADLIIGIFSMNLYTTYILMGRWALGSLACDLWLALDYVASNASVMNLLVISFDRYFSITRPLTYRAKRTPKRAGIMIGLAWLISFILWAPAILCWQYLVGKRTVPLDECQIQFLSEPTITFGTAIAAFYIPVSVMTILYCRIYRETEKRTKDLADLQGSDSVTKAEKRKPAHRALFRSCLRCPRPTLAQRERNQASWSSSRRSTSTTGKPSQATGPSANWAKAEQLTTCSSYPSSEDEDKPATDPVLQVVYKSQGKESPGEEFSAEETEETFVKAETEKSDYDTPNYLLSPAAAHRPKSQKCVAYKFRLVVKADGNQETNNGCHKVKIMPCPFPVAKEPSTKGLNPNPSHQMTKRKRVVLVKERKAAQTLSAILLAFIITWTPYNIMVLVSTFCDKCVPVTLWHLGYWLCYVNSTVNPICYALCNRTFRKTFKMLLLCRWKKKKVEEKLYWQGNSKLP
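system = human M5 receptor in CHO-K1 cells | compound = one concentration, 3 µM final (nominal) | schedule = Post-acetylcholine fluorescence recording 140 s | signal = Fluo-8 calcium dye fluorescence, kinetic read | benchmarks = low control EC20 acetylcholine (0%), high control EC100 acetylcholine (100%) | repeats = singlicate, one well per test compound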
M4 ag = CHRM4 agonism in calcium assay; P08173; CHO-K1 hM4/Gqi5, Fluo-8 calcium fluorescence; vehicle 0%, full acetylcholine response 100%; activation, % at 3 µM; 0.14% of 360,000 active;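 active = activation above the run mean over all test wells plus 3 SD, cut at about 32% in these data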;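 also: peak over basal fluorescence ratio per well then scaled between controls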
CHRM4 PAM = potentiates acetylcholine response at human M4 receptor; P08173; CHO-K1 hM4/Gqi5, Fluo-8 calcium fluorescence, ACh EC20; 0% = ACh EC20, 100% = maximal ACh; activation, % at 3 µM; 0.4% of 360,000 active; AID 624126;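 active = activation above its plate's cutoff, the mean activation of sample wells plus 3 SD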
CHRM5 antagonist = blocks acetylcholine activation of human M5 receptor | P08912 | CHO-hM5 cells, Fluo-8 calcium fluorescence, ACh EC80 | inhibition, % at 3 µM | 0.59% of 360,000 active;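 active = inhibition above a per-plate cutoff, the mean of that plate's test compounds plus 3 SD, cut at about 27% in these data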
CHRM5 agonist = agonists of human muscarinic M5 receptor (CHRM5); activation, % at 3 µM; P08912; CHO-K1 hM5 cells, Fluo-8 calcium fluorescence; 0% DMSO wells, 100% maximal acetylcholine response; 0.19% of 360,000 active;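 active = activation above the run's mean over test compounds plus 3 SD, cut at about 23% in these data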;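 also: signal is peak over basal fluorescence ratio across the kinetic read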
CHRM4 antagonist = antagonists of human muscarinic M4 receptor (CHRM4). AID 624125. 0.73% of 360,000 active. inhibition, % at 3 µM. CHO-hM4 cells, ACh EC80, Fluo-8 calcium fluorescence. P08173;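 active = inhibition above its plate's cutoff, the mean inhibition of sample wells plus 3 SD, cut at about 27% in these data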
Numbers stand for hits.

Results for CC1CCCN(C(C(=O)NC2CCCCC2)c2cc3c(cc2[N+](=O)[O-])OCO3)C1 (stereo unspecified) ?
M5 PAM: inactive; M4 ag: inactive; CHRM4 PAM: 25; CHRM5 antagonist: inactive; CHRM5 agonist: inactive; CHRM4 antagonist: inactive

What do the screens show for `COc1cccc(C(c2nnnn2C2CCCCC2)N2CCN(C/C=C/c3ccccc3)CC2)c1OC` (stereo unspecified)?
M5 PAM: inactive; M4 ag: inactive; CHRM4 PAM: inactive; CHRM5 antagonist: 40.6; CHRM5 agonist: inactive; CHRM4 antagonist: 28.5

What do the screens show for `Cc1cc(C)n(C(=O)c2c([N+](=O)[O-])c(C)nn2C)n1`?
M5 PAM: inactive; M4 ag: inactive; CHRM4 PAM: inactive; CHRM5 antagonist: inactive; CHRM5 agonist: inactive; CHRM4 antagonist: inactive

Results for CCN1CCN(c2ccc(S(=O)(=O)N3CCCCC3)cc2NC(=O)Cc2ccc(Cl)c(Cl)c2)CC1 ?
M5 PAM: inactive; M4 ag: 54; CHRM4 PAM: inactive; CHRM5 antagonist: inactive; CHRM5 agonist: 28; CHRM4 antagonist: inactive

Results for Cc1cc([N+](=O)[O-])nn1CC(=O)N/N=C/c1ccccc1O ?
M5 PAM: inactive; M4 ag: inactive; CHRM4 PAM: inactive; CHRM5 antagonist: inactive; CHRM5 agonist: inactive; CHRM4 antagonist: inactive

What do the screens show for `C=CCNC(=O)Nc1ccc(Cl)cn1`?
M5 PAM: inactive; M4 ag: inactive; CHRM4 PAM: 21; CHRM5 antagonist: inactive; CHRM5 agonist: inactive; CHRM4 antagonist: inactive

Results for COc1cccc(NC(=O)Nc2ccc3nc(C)c(C)nc3c2)c1 ?
M5 PAM: inactive; M4 ag: inactive; CHRM4 PAM: inactive; CHRM5 antagonist: inactive; CHRM5 agonist: inactive; CHRM4 antagonist: inactive

How did Cc1nnc2n1CCCCC2 do in these assays?
M5 PAM: inactive; M4 ag: inactive; CHRM4 PAM: inactive; CHRM5 antagonist: inactive; CHRM5 agonist: inactive; CHRM4 antagonist: inactive

What do the screens show for `COc1ccc(-c2nn(-c3ccccc3)cc2C(=O)NC(=S)NNC(=O)c2ccncc2)cc1`?
M5 PAM: inactive; M4 ag: 33.4; CHRM4 PAM: inactive; CHRM5 antagonist: inactive; CHRM5 agonist: inactive; CHRM4 antagonist: inactive

Results for CCC(OC(=O)c1ccco1)C(=O)NCc1ccc(C)cc1 (stereo unspecified) ?
M5 PAM: inactive; M4 ag: inactive; CHRM4 PAM: inactive; CHRM5 antagonist: inactive; CHRM5 agonist: inactive; CHRM4 antagonist: inactive

How did O=C(c1cccs1)N1CCN=C1SCc1cccnc1 do in these assays?
M5 PAM: 20; M4 ag: inactive; CHRM4 PAM: inactive; CHRM5 antagonist: inactive; CHRM5 agonist: inactive; CHRM4 antagonist: inactive

Results for COc1ccc(C(C(=O)Nc2ccc3c(c2)OCCO3)n2c(=O)c(-c3ccco3)nc3ccccc32)cc1 (stereo unspecified) ?
M5 PAM: inactive; M4 ag: inactive; CHRM4 PAM: inactive; CHRM5 antagonist: inactive; CHRM5 agonist: inactive; CHRM4 antagonist: inactive

Results for CCc1nnc(NC(=O)c2ccc(S(=O)(=O)N(C)Cc3ccccc3)cc2)o1 ?
M5 PAM: inactive; M4 ag: inactive; CHRM4 PAM: 16; CHRM5 antagonist: inactive; CHRM5 agonist: inactive; CHRM4 antagonist: inactive

How did O=C(CSc1nnnn1-c1cccc(F)c1)NC1CC1 do in these assays?
M5 PAM: 19; M4 ag: inactive; CHRM4 PAM: inactive; CHRM5 antagonist: inactive; CHRM5 agonist: inactive; CHRM4 antagonist: inactive

What do the screens show for `Cc1ccc(-c2nc3ccccc3n2C(C(=O)NC(C)(C)C)C2CC2)cc1` (stereo unspecified)?
M5 PAM: inactive; M4 ag: inactive; CHRM4 PAM: inactive; CHRM5 antagonist: inactive; CHRM5 agonist: inactive; CHRM4 antagonist: inactive

Results for C=CCn1c(C)cc(C(=O)CSc2nc3ccccc3[nH]2)c1C ?
M5 PAM: inactive; M4 ag: inactive; CHRM4 PAM: inactive; CHRM5 antagonist: inactive; CHRM5 agonist: inactive; CHRM4 antagonist: 28.9

How did COc1cc(OC)cc(C(=O)NC2CC(C)(C)NC(C)(C)C2)c1 do in these assays?
M5 PAM: inactive; M4 ag: inactive; CHRM4 PAM: inactive; CHRM5 antagonist: inactive; CHRM5 agonist: inactive; CHRM4 antagonist: inactive

What do the screens show for `Nc1nc(-c2ccccn2)nc(N)c1Cc1c(F)cccc1Cl`?
M5 PAM: 19; M4 ag: inactive; CHRM4 PAM: inactive; CHRM5 antagonist: inactive; CHRM5 agonist: inactive; CHRM4 antagonist: inactive

What do the screens show for `Cc1nc2ccc(NS(=O)(=O)c3ccc4c(c3)OCCO4)cc2s1`?
M5 PAM: inactive; M4 ag: inactive; CHRM4 PAM: inactive; CHRM5 antagonist: inactive; CHRM5 agonist: inactive; CHRM4 antagonist: 27

How did C/C(CC(=O)Nc1cccnc1)=N\NC(=O)c1ccc([N+](=O)[O-])c(Cl)c1 do in these assays?
M5 PAM: inactive; M4 ag: inactive; CHRM4 PAM: inactive; CHRM5 antagonist: inactive; CHRM5 agonist: inactive; CHRM4 antagonist: inactive

What do the screens show for `Cc1cc(C(=O)CSc2nc3ccccc3[nH]2)c(C)n1Cc1ccco1`?
M5 PAM: inactive; M4 ag: inactive; CHRM4 PAM: inactive; CHRM5 antagonist: 27.5; CHRM5 agonist: inactive; CHRM4 antagonist: inactive

How did NCCc1nnc(SCc2ccc(F)cc2)o1 do in these assays?
M5 PAM: inactive; M4 ag: inactive; CHRM4 PAM: inactive; CHRM5 antagonist: inactive; CHRM5 agonist: inactive; CHRM4 antagonist: inactive

How did CC1CCCN(C(=O)CCNS(=O)(=O)c2ccc3c(c2)c(=O)n(C)c(=O)n3C)C1 (stereo unspecified) do in these assays?
M5 PAM: inactive; M4 ag: inactive; CHRM4 PAM: 15; CHRM5 antagonist: inactive; CHRM5 agonist: inactive; CHRM4 antagonist: inactive

How did Cc1ccc(NS(=O)(=O)c2ccc(C(=O)N3CCCC(C(F)(F)F)C3)cc2)cc1 (stereo unspecified) do in these assays?
M5 PAM: inactive; M4 ag: 34.1; CHRM4 PAM: inactive; CHRM5 antagonist: inactive; CHRM5 agonist: 53.8; CHRM4 antagonist: inactive

How did COc1cccc(C(=O)N2CCN(Cc3nc(CC4CC4)no3)CC2)c1 do in these assays?
M5 PAM: inactive; M4 ag: inactive; CHRM4 PAM: inactive; CHRM5 antagonist: inactive; CHRM5 agonist: inactive; CHRM4 antagonist: inactive

Results for CN(CC(=O)Nc1ccc(Cl)cc1)C(=O)CCc1c[nH]c2ccccc12 ?
M5 PAM: inactive; M4 ag: inactive; CHRM4 PAM: inactive; CHRM5 antagonist: inactive; CHRM5 agonist: inactive; CHRM4 antagonist: inactive

What do the screens show for `COCCNC(=O)C1(C)CCCN(C(=O)c2cccnc2SC)C1` (stereo unspecified)?
M5 PAM: inactive; M4 ag: inactive; CHRM4 PAM: inactive; CHRM5 antagonist: inactive; CHRM5 agonist: inactive; CHRM4 antagonist: inactive

High-throughput results as filed in PubChem.
